One block for each compound: values may come before it. Calls of active or inactive are those of the source. The calls are words filed in the database; no cut-off is given here.
What was measured:
[1] = system: Fusobacterium nucleatum; experiment: Inhibition of Fusobacterium nucleatum ATCC 25586 AI-2 assessed as decrease in biofilm formation at 0.02 to 0.2 uM
[2] = system: Fusobacterium nucleatum; experiment: Inhibition of Fusobacterium nucleatum ATCC 25586 AI-2 assessed as decrease in biofilm formation at 0.2 to 2 uM
[3] = Cytotoxicity against human gingival fibroblasts assessed as effect on cell viability at 2 uM incubated for 24 hrs by CCK8 assay
How it was run: (§1)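 Cells in 96-well plates were exposed to compound for 24 h, with viability read by CCK-8 against a non-treated control. THP-1 (RPMI 1640, 10% FBS) was seeded at 1 × 10^5 cells/well and treated directly. HGFs (DMEM, 10% FBS) at 2 × 10^4 and HOK-16B (keratinocyte basal medium) at 5 × 10^4 cells/well were treated after reaching 85% confluence. Runs were done three times in triplicate.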

[4] = Effect on host cell immune response in human gingival fibroblasts assessed as upregulation of IL-6 mRNA expression at 2 uM after 24 hrs by RT-PCR method; format: ADME
How it was run: (§2)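 THP-1 cells (1 × 10^6 cells/well) or HGFs (2 × 10^5 cells/well) in 6-well plates were incubated 24 h at 37 °C with or without compound, with LPS as comparator. Total RNA (1 µg) was reverse-transcribed, and IL-6 and IL-8 mRNA were quantified by SYBR Green real-time PCR (40 cycles of 95 °C for 15 s and 60 °C for 1 min). Runs were done three times in triplicate.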

[5] = system: THP-1; experiment: Effect on host cell immune response in human THP1 cells assessed as upregulation of IL-8 mRNA expression at 2 uM after 24 hrs by RT-PCR method; format: ADME, cell-based; conditions: thp-1, 24 h; how it was run: as §2
[6] = system: Vibrio harveyi; experiment: Effect on Vibrio harveyi BB170 planktonic growth at 2 incubated for 9 hrs under aerobic condition by spectrophotometric method; set-up: concentration or dose not given beside the values; conditions: in vitro
[7] = system: Fusobacterium nucleatum; experiment: Inhibition of Fusobacterium nucleatum AI-2-mediated biofilm formation of Fusobacterium nucleatum ATCC 25586 assessed as biofilm biomass at 2 uM incubated for 48 hrs under anaerobic condition by confocal laser scanning microscopic method (reference value: 2.99 um'3/um'2)
[8] = system: Tannerella forsythia; experiment: Inhibition of Tannerella forsythia ATCC 43037 planktonic growth at […] incubated for 48 hrs under anaerobic condition by spectrophotometric method; format: organism-based
How it was run: (§3)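 F. nucleatum, P. gingivalis or T. forsythia were grown planktonically for 48 h at 37 °C under anaerobic conditions with compound at 2 mM. Growth was monitored by absorbance at 600 nm.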

[9] = system: Fusobacterium nucleatum; experiment: Inhibition of Fusobacterium nucleatum AI-2-mediated biofilm formation of Porphyromonas gingivalis ATCC 33277 assessed as biofilm formation at 2 uM incubated for 48 hrs under anaerobic condition by crystal violet staining-based assay (reference value: 100%); set-up: scale not given: the % may be the effect or the level left
How it was run: (§4)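 Crystal-violet biofilm assay on glass slips in 24-well plates with 10% (v/v) F. nucleatum AI-2 and compound at 0.002–2 mM. Inocula were F. nucleatum 2 × 10^7, P. gingivalis 2 × 10^8 and T. forsythia 2 × 10^8 bacteria/mL, held 48 h anaerobically (10% H2, 10% CO2, 80% N2). Slips were washed three times with PBS, stained with 1% crystal violet for 10 min, destained with acetone–alcohol (20:80) and read at A595.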

[10] = system: Fusobacterium nucleatum; experiment: Inhibition of Fusobacterium nucleatum AI-2-mediated biofilm formation of Tannerella forsythia ATCC 43037 assessed as biofilm formation at 2 uM incubated for 48 hrs under anaerobic condition by crystal violet staining-based assay (reference value: 100%); set-up: scale not given: the % may be the effect or the level left; how it was run: as §4
[11] = system: Porphyromonas gingivalis; experiment: Inhibition of Porphyromonas gingivalis ATCC 33277 planktonic growth at […] incubated for 48 hrs under anaerobic condition by spectrophotometric method; format: organism-based; how it was run: as §3
[12] = Cytotoxicity against human HOK16B assessed as effect on cell viability at 2 uM incubated for 24 hrs by CCK8 assay; how it was run: as §1
[13] = system: Fusobacterium nucleatum; experiment: Inhibition of Fusobacterium nucleatum AI-2-mediated biofilm formation of Porphyromonas gingivalis ATCC 33277 assessed as biofilm average depth at 2 uM incubated for 48 hrs under anaerobic condition by confocal laser scanning microscopic method (reference value: 4.87 um)
[14] = system: Fusobacterium nucleatum; experiment: Inhibition of Fusobacterium nucleatum AI-2-mediated biofilm formation of Tannerella forsythia ATCC 43037 assessed as biofilm biomass at 2 uM incubated for 48 hrs under anaerobic condition by confocal laser scanning microscopic method (reference value: 4.05 um'3/um'2)
[15] = system: Fusobacterium nucleatum; experiment: Inhibition of Fusobacterium nucleatum ATCC 25586 planktonic growth at […] incubated for 48 hrs under anaerobic condition by spectrophotometric method; format: organism-based; how it was run: as §3
[16] = system: Fusobacterium nucleatum; experiment: Inhibition of Fusobacterium nucleatum AI-2-mediated biofilm formation of Tannerella forsythia ATCC 43037 assessed as biofilm average depth at 2 uM incubated for 48 hrs under anaerobic condition by confocal laser scanning microscopic method (reference value: 5.29 um)
[17] = system: THP-1; experiment: Effect on host cell immune response in human THP1 cells assessed as upregulation of IL-6 mRNA expression at 2 uM after 24 hrs by RT-PCR method; format: ADME, cell-based; conditions: thp-1, 24 h; how it was run: as §2
[18] = Effect on host cell immune response in human gingival fibroblasts assessed as upregulation of IL-8 mRNA expression at 2 uM after 24 hrs by RT-PCR method; format: ADME; how it was run: as §2
[19] = system: Fusobacterium nucleatum; experiment: Inhibition of Fusobacterium nucleatum AI-2-mediated biofilm formation of Porphyromonas gingivalis ATCC 33277 assessed as biofilm biomass at 2 uM incubated for 48 hrs under anaerobic condition by confocal laser scanning microscopic method (reference value: 3.73 um'3/um'2)
[20] = system: Fusobacterium nucleatum; experiment: Inhibition of Fusobacterium nucleatum AI-2-mediated biofilm formation of Fusobacterium nucleatum ATCC 25586 assessed as biofilm formation at 2 uM incubated for 48 hrs under anaerobic condition by crystal violet staining-based assay (reference value: 100%); set-up: scale not given: the % may be the effect or the level left; how it was run: as §4
[21] = system: THP-1; experiment: Cytotoxicity against human THP1 cells assessed as effect on cell viability at 2 uM incubated for 24 hrs by CCK8 assay; format: cell-based; conditions: thp-1, 24 h; how it was run: as §1
[22] = system: Fusobacterium nucleatum; experiment: Inhibition of Fusobacterium nucleatum AI-2-mediated biofilm formation of Fusobacterium nucleatum ATCC 25586 assessed as biofilm average depth at 2 uM incubated for 48 hrs under anaerobic condition by confocal laser scanning microscopic method (reference value: 5.37 um)

inhibition [1]: inactive
SMILES: CCCOc1ccc2c(c1)C(=C(Br)Br)OC2=O

inhibition [1]: inactive
inhibition [2]: Active
SMILES: O=C1OC(=C(Br)Br)c2ccccc21

inhibition [1]: Active
Activity [7]: 0.32 um3/um2
Activity [9]: 29.3%
Activity [10]: 53.5%
Activity [13]: 1.97 µm
Activity [14]: 0.88 um3/um2
Activity [16]: 2.41 µm
Activity [19]: 0.27 um3/um2
Activity [20]: 33.2%
Activity [22]: 1.72 µm
SMILES: Cc1cccc2c1C(=O)OC2=C(Br)Br
Activity [3]: Non-Toxic
Activity [4]: Non-Toxic
Activity [5]: Non-Toxic
Activity [6]: Non-Toxic
growth inhibition (GI) [8]: Non-Toxic
growth inhibition (GI) [11]: Non-Toxic
Activity [12]: Non-Toxic
growth inhibition (GI) [15]: Non-Toxic
Activity [17]: Non-Toxic
Activity [18]: Non-Toxic
Activity [21]: Non-Toxic

inhibition [1]: inactive
SMILES: CCCCOc1ccc2c(c1)C(=C(Br)Br)OC2=O

inhibition [1]: inactive
SMILES: CCCCOc1cccc2c1C(=O)OC2=C(Br)Br

inhibition [1]: inactive
SMILES: O=C1OC(=C(Br)Br)C2CCCCC12 (stereo unspecified)

inhibition [1]: inactive
SMILES: O=C1OC(=C(Br)Br)C2=C1CCCC2

inhibition [1]: Active
Activity [7]: 0.38 um3/um2
Activity [9]: 34.7%
Activity [10]: 33.5%
Activity [13]: 2.05 µm
Activity [14]: 0.59 um3/um2
Activity [16]: 1.94 µm
Activity [19]: 0.29 um3/um2
Activity [20]: 32.1%
Activity [22]: 1.87 µm
SMILES: Cc1ccc2c(c1)C(=C(Br)Br)OC2=O
Activity [3]: Non-Toxic
Activity [4]: Non-Toxic
Activity [5]: Non-Toxic
Activity [6]: Non-Toxic
growth inhibition (GI) [8]: Non-Toxic
growth inhibition (GI) [11]: Non-Toxic
Activity [12]: Non-Toxic
growth inhibition (GI) [15]: Non-Toxic
Activity [17]: Non-Toxic
Activity [18]: Non-Toxic
Activity [21]: Non-Toxic

inhibition [1]: inactive
SMILES: CCOc1ccc2c(c1)C(=C(Br)Br)OC2=O

inhibition [1]: inactive
SMILES: CCCCCOc1cccc2c1C(=O)OC2=C(Br)Br

inhibition [1]: Active
inhibition [2]: Active
Activity [7]: 0.39 um3/um2
Activity [9]: 48.4%
Activity [10]: 57.8%
Activity [13]: 2.05 µm
Activity [14]: 0.93 um3/um2
Activity [16]: 2.27 µm
Activity [19]: 0.31 um3/um2
Activity [20]: 38.8%
Activity [22]: 1.82 µm
SMILES: O=C1OC(=C(Br)Br)C2CCCC12 (stereo unspecified)
Activity [3]: Non-Toxic
Activity [4]: Non-Toxic
Activity [5]: Non-Toxic
Activity [6]: Non-Toxic
growth inhibition (GI) [8]: Non-Toxic
growth inhibition (GI) [11]: Non-Toxic
Activity [12]: Non-Toxic
growth inhibition (GI) [15]: Non-Toxic
Activity [17]: Non-Toxic
Activity [18]: Non-Toxic
Activity [21]: Non-Toxic

inhibition [1]: inactive
SMILES: CCCCCOc1ccc2c(c1)C(=C(Br)Br)OC2=O

inhibition [1]: inactive
SMILES: O=C1OC(=C(Br)Br)C2=C1CCC2

inhibition [1]: inactive
SMILES: CCCOc1cccc2c1C(=O)OC2=C(Br)Br

inhibition [1]: inactive
SMILES: CCOc1cccc2c1C(=O)OC2=C(Br)Br

inhibition [1]: Active
Activity [7]: 0.42 um3/um2
Activity [9]: 39.2%
Activity [10]: 47.4%
Activity [13]: 2.05 µm
Activity [14]: 0.77 um3/um2
Activity [16]: 2.18 µm
Activity [19]: 0.3 um3/um2
Activity [20]: 55.6%
Activity [22]: 2.02 µm
SMILES: O=C1C=C(Br)/C(=C/Br)O1
Activity [5]: Toxic
Activity [6]: Toxic
Activity [17]: Toxic
Activity [18]: Toxic

Source: ChEMBL document CHEMBL4138116, “New bicyclic brominated furanones as potent autoinducer-2 quorum-sensing inhibitors against bacterial biofilm formation” (Eur J Med Chem, 2017)
